Source: ChEMBL document CHEMBL1140914, “Synthesis and in vitro and in vivo evaluation of 18F-labeled positron emission tomography (PET) ligands for imaging the vesicular acetylcholine transporter” (J Med Chem, 2009)
Blank lines part the entries; values can stand above or below the molecule they belong to.

Experiments:
[1] = system: Blood; test: Drug uptake in Sprague-Dawley rat blood at 25 to 35 uCi, iv after 5 mins postinjection by […]; assay type: ADME, organism-based; conditions: in vivo
How it was run: (§1)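 Mature male Sprague-Dawley rats (250–400 g) under 2–3% isoflurane got 25–35 μCi tracer in 100–150 μL saline via tail vein. Groups of at least 4 were euthanized at 5 min, 30 min, 1 h or 2 h. Brain was dissected into regions, and tissues were weighed and gamma counted against an injectate standard. Values are %ID/g, mean ± SD.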

[2] = system: Lung; test: Drug uptake in Sprague-Dawley rat lung at 25 to 35 uCi, iv after 1 hr postinjection by […]; assay type: ADME, organism-based; conditions: in vivo; how it was run: as §1
[3] = system: Liver; test: Drug uptake in Sprague-Dawley rat liver at 25 to 35 uCi, iv after 30 mins postinjection by […]; assay type: ADME, organism-based; conditions: in vivo, 0.5 h; how it was run: as §1
[4] = system: Heart; test: Drug uptake in Sprague-Dawley rat heart at 25 to 35 uCi, iv after 5 mins postinjection by […]; assay type: ADME, organism-based; conditions: in vivo; how it was run: as §1
[5] = system: Kidney; test: Drug uptake in Sprague-Dawley rat kidney at 25 to 35 uCi, iv after 30 mins postinjection by […]; assay type: ADME, organism-based; conditions: in vivo, 0.5 h; how it was run: as §1
[6] = system: Brain; test: Drug uptake in Sprague-Dawley rat brain at 25 to 35 uCi, iv after 30 mins postinjection by […]; assay type: ADME, organism-based; conditions: in vivo, 0.5 h; how it was run: as §1
[7] = Drug uptake in Sprague-Dawley rat fat at 25 to 35 uCi, iv after 2 hrs postinjection by […]; assay type: ADME, organism-based, Adipose tissue; conditions: in vivo; how it was run: as §1
[8] = system: Muscle tissue; test: Drug uptake in Sprague-Dawley rat muscle at 25 to 35 uCi, iv after 5 mins postinjection by […]; assay type: ADME, organism-based; conditions: in vivo; how it was run: as §1
[9] = system: Brain; test: Drug uptake in Sprague-Dawley rat brain at 25 to 35 uCi, iv after 5 mins postinjection by […]; assay type: ADME, organism-based; conditions: in vivo; how it was run: as §1
[10] = Drug uptake in Sprague-Dawley rat fat at 25 to 35 uCi, iv after 30 mins postinjection by […]; assay type: ADME, organism-based, Adipose tissue; conditions: in vivo, 0.5 h; how it was run: as §1
[11] = system: Heart; test: Drug uptake in Sprague-Dawley rat heart at 25 to 35 uCi, iv after 1 hr postinjection by […]; assay type: ADME, organism-based; conditions: in vivo; how it was run: as §1
[12] = system: Bone; test: Drug uptake in Sprague-Dawley rat bone at 25 to 35 uCi, iv after 30 mins postinjection by […]; assay type: ADME, organism-based, Bone element; conditions: in vivo, 0.5 h; how it was run: as §1
[13] = Drug uptake in Sprague-Dawley rat fat at 25 to 35 uCi, iv after 1 hr postinjection by […]; assay type: ADME, organism-based, Adipose tissue; conditions: in vivo; how it was run: as §1
[14] = system: Blood; test: Drug uptake in Sprague-Dawley rat blood at 25 to 35 uCi, iv after 30 mins postinjection by […]; assay type: ADME, organism-based; conditions: in vivo, 0.5 h; how it was run: as §1
[15] = system: Liver; test: Drug uptake in Sprague-Dawley rat liver at 25 to 35 uCi, iv after 1 hr postinjection by […]; assay type: ADME, organism-based; conditions: in vivo; how it was run: as §1
[16] = system: Kidney; test: Drug uptake in Sprague-Dawley rat kidney at 25 to 35 uCi, iv after 1 hr postinjection by […]; assay type: ADME, organism-based; conditions: in vivo; how it was run: as §1
[17] = system: Brain; test: Drug uptake in Sprague-Dawley rat brain at 25 to 35 uCi, iv after 2 hrs postinjection by […]; assay type: ADME, organism-based; conditions: in vivo; how it was run: as §1
[18] = system: Muscle tissue; test: Drug uptake in Sprague-Dawley rat muscle at 25 to 35 uCi, iv after 2 hrs postinjection by […]; assay type: ADME, organism-based; conditions: in vivo; how it was run: as §1
[19] = system: Muscle tissue; test: Drug uptake in Sprague-Dawley rat muscle at 25 to 35 uCi, iv after 30 mins postinjection by […]; assay type: ADME, organism-based; conditions: in vivo, 0.5 h; how it was run: as §1
[20] = system: Bone; test: Drug uptake in Sprague-Dawley rat bone at 25 to 35 uCi, iv after 2 hrs postinjection by […]; assay type: ADME, organism-based, Bone element; conditions: in vivo; how it was run: as §1
[21] = system: Brain; test: Drug uptake in Sprague-Dawley rat brain at 25 to 35 uCi, iv after 1 hr postinjection by […]; assay type: ADME, organism-based; conditions: in vivo; how it was run: as §1
[22] = system: Bone; test: Drug uptake in Sprague-Dawley rat bone at 25 to 35 uCi, iv after 1 hr postinjection by […]; assay type: ADME, organism-based, Bone element; conditions: in vivo; how it was run: as §1
[23] = system: Heart; test: Drug uptake in Sprague-Dawley rat heart at 25 to 35 uCi, iv after 30 mins postinjection by […]; assay type: ADME, organism-based; conditions: in vivo, 0.5 h; how it was run: as §1
[24] = system: Muscle tissue; test: Drug uptake in Sprague-Dawley rat muscle at 25 to 35 uCi, iv after 1 hr postinjection by […]; assay type: ADME, organism-based; conditions: in vivo; how it was run: as §1
[25] = system: Lung; test: Drug uptake in Sprague-Dawley rat lung at 25 to 35 uCi, iv after 30 mins postinjection by […]; assay type: ADME, organism-based; conditions: in vivo, 0.5 h; how it was run: as §1
[26] = system: Heart; test: Drug uptake in Sprague-Dawley rat heart at 25 to 35 uCi, iv after 2 hrs postinjection by […]; assay type: ADME, organism-based; conditions: in vivo; how it was run: as §1
[27] = system: Kidney; test: Drug uptake in Sprague-Dawley rat kidney at 25 to 35 uCi, iv after 2 hrs postinjection by […]; assay type: ADME, organism-based; conditions: in vivo; how it was run: as §1
[28] = system: Liver; test: Drug uptake in Sprague-Dawley rat liver at 25 to 35 uCi, iv after 5 mins postinjection by […]; assay type: ADME, organism-based; conditions: in vivo; how it was run: as §1
[29] = Drug uptake in Sprague-Dawley rat fat at 25 to 35 uCi, iv after 5 mins postinjection by […]; assay type: ADME, organism-based, Adipose tissue; conditions: in vivo; how it was run: as §1
[30] = system: Lung; test: Drug uptake in Sprague-Dawley rat lung at 25 to 35 uCi, iv after 2 hrs postinjection by […]; assay type: ADME, organism-based; conditions: in vivo; how it was run: as §1
[31] = system: Bone; test: Drug uptake in Sprague-Dawley rat bone at 25 to 35 uCi, iv after 5 mins postinjection by […]; assay type: ADME, organism-based, Bone element; conditions: in vivo; how it was run: as §1
[32] = system: Lung; test: Drug uptake in Sprague-Dawley rat lung at 25 to 35 uCi, iv after 5 mins postinjection by […]; assay type: ADME, organism-based; conditions: in vivo; how it was run: as §1
[33] = system: Blood; test: Drug uptake in Sprague-Dawley rat blood at 25 to 35 uCi, iv after 1 hr postinjection by […]; assay type: ADME, organism-based; conditions: in vivo; how it was run: as §1
[34] = system: Liver; test: Drug uptake in Sprague-Dawley rat liver at 25 to 35 uCi, iv after 2 hrs postinjection by […]; assay type: ADME, organism-based; conditions: in vivo; how it was run: as §1
[35] = system: Blood; test: Drug uptake in Sprague-Dawley rat blood at 25 to 35 uCi, iv after 2 hrs postinjection by […]; assay type: ADME, organism-based; conditions: in vivo; how it was run: as §1
[36] = system: Kidney; test: Drug uptake in Sprague-Dawley rat kidney at 25 to 35 uCi, iv after 5 mins postinjection by […]; assay type: ADME, organism-based; conditions: in vivo; how it was run: as §1
[37] = Displacement of [3H]DTG from sigma2 receptor in rat liver membrane; assay type: cell membranes
How it was run: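 Rat liver membrane homogenate (~300 μg protein) incubated 2 h at room temperature with ~5 nM [3H]DTG plus 1 μM (+)-pentazocine to mask σ1 sites. Haloperidol 10 μM defines nonspecific binding. Filtered and counted.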

- Drug uptake [1]: 0.136 % ID/g
- Drug uptake [2]: 0.188 % ID/g
- Drug uptake [3]: 1.239 % ID/g
- Drug uptake [4]: 0.194 % ID/g
- Drug uptake [5]: 0.416 % ID/g
- Drug uptake [6]: 0.071 % ID/g
- Drug uptake [7]: 0.15 % ID/g
- Drug uptake [8]: 0.047 % ID/g
- Drug uptake [9]: 0.35 % ID/g
- Drug uptake [10]: 0.108 % ID/g
- Drug uptake [11]: 0.051 % ID/g
- Drug uptake [12]: 0.277 % ID/g
- Drug uptake [13]: 0.154 % ID/g
- Drug uptake [14]: 0.087 % ID/g
- Drug uptake [15]: 0.814 % ID/g
- Drug uptake [16]: 0.291 % ID/g
- Drug uptake [17]: 0.022 % ID/g
- Drug uptake [18]: 0.022 % ID/g
- Drug uptake [19]: 0.051 % ID/g
- Drug uptake [20]: 0.532 % ID/g
- Drug uptake [21]: 0.041 % ID/g
- Drug uptake [22]: 0.399 % ID/g
- Drug uptake [23]: 0.094 % ID/g
- Drug uptake [24]: 0.034 % ID/g
- Drug uptake [25]: 0.332 % ID/g
- Drug uptake [26]: 0.031 % ID/g
- Drug uptake [27]: 0.194 % ID/g
- Drug uptake [28]: 1.849 % ID/g
- Drug uptake [29]: 0.052 % ID/g
- Drug uptake [30]: 0.112 % ID/g
- Drug uptake [31]: 0.187 % ID/g
- Drug uptake [32]: 0.904 % ID/g
- Drug uptake [33]: 0.048 % ID/g
- Drug uptake [34]: 0.692 % ID/g
- Drug uptake [35]: 0.027 % ID/g
- Drug uptake [36]: 0.791 % ID/g
SMILES: O=C(c1ccc([18F])cc1)C1CCN([C@@H]2Cc3ccccc3C[C@H]2O)CC1 (stereo in doubt; (+))

- Ki [37]: 278 nM
SMILES: O=C(c1ccc(F)cc1)C1CCN([C@@H]2Cc3ccccc3C[C@H]2O)CC1 (stereo in doubt; (+)-9e)

- Ki [37]: 319 nM
SMILES: O=C(c1ccc(F)cc1)C1CCN([C@@H]2Cc3ccccc3C[C@H]2O)CC1 (stereo in doubt; (-)-9e)

SMILES: O[C@@H]1CCCC[C@H]1N1CCC(c2ccccc2)CC1 [VESAMICOL]
- Ki [37]: 34.5 nM
